Results as given in ChEMBL document CHEMBL4651341, “The discovery of a novel series of compounds with single-dose efficacy against juvenile and adult Schistosoma species” (PLoS Negl Trop Dis, 2021).
Values after ≈ are worked out from the molar mass of the structure shown.

How the values were obtained:
Schistosoma mansoni [1] = test: Concentration required to kill 50% of 21 day old worms 5 days after drug treatment.; format: functional, organism-based; conditions: Puerto Rican, 120 h
Outline: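 Juvenile S. mansoni (Puerto Rican strain) were perfused from CD1 mice 3 weeks post-infection and washed. They were cultured 6–8 per well in 200 µL DMEM with 2 mM glutamine, penicillin/streptomycin and 10% FCS at 37 °C, 5% CO2. Viability of individual worms was scored on day 5 after dosing (120 h).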

Schistosoma mansoni [2] = test: Concentration required to kill 50% of 42 day old worms 5 days after drug treatment.; format: functional, organism-based; conditions: Puerto Rican, 120 h
Outline: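 Adult S. mansoni were perfused from CD1 mice 6 weeks post-infection and washed. They were cultured 3 pairs per well in 1 mL DMEM with 2 mM glutamine, penicillin/streptomycin and 10% FCS […] at 37 °C, 5% CO2. Viability of individual worms was scored on day 5 (120 h).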

[3] = Concentration required to kill 50% HepG2 cells as detected by MTT staining; format: toxicity, cell-based; conditions: homo sapiens, read-out: TC50 (the source's name)
[4] = Percentage of parent compound remaining after incubation for 90 minutes with cyropreserved mouse hepatocytes at a concentration of 1uM compound and […], determined by LCMS; format: ADME, tissue-based, Hepatocyte; conditions: cryopreserved mouse hepatocytes, read-out: Stability
Outline: (§1)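 Compound was incubated at 1 µM final (2 µM working solution mixed 1:1 with hepatocyte suspension) in supplemented KHB pH 7.4. Conditions: 37 °C, 5% CO2, gentle mixing, duplicates. Reaction quenched with ice-cold acetonitrile containing standard; analysed by LC-MS/MS. % remaining = AUC at t / AUC at T0.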

[5] = Percentage of parent compound remaining after incubation for 90 minutes with cyropreserved human hepatocytes at a concentration of 1uM compound and 1 million cells/uL, determined by LCMS/MS; format: ADME, tissue-based, Hepatocyte; conditions: cryopreserved human hepatocytes, read-out: Stability; outline: as §1
[6] = Plasma protein binding determined at 10uM by LC-MS/MS.; format: ADME, cell-free; conditions: mouse
Outline: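 Equilibrium dialysis of plasma spiked at 10 µM (0.1% DMSO) against PBS pH 7.4, 6 h at 37 °C, duplicates. Both chambers analysed by LC-MS/MS after acetonitrile precipitation. % free = buffer/plasma area ratio; recovery also calculated.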

[7] = Partition coefficient of compound between n-octanol and PBS (pH7.4); format: physicochemical; conditions: octanol/water, pH 7.4
Outline: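 Shake-flask method using octanol and PBS pH 7.4, each pre-saturated with the other. Compound was shaken 2 h at 850 rpm, 25 °C, then the phases were separated by centrifugation and both layers diluted and analysed by LC-MS/MS. LogD = log(octanol AUC × relative dilution / buffer AUC).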

[8] = Mean volume of distribution at steady state in Swiss albino male mice at 1 mg/kg per compound (administered iv in a mixture of 5 compounds to 3 mice) assessed by LCMS/MS.; format: ADME, organism-based; conditions: mouse, in vivo, read-out: Volume
Outline: (§2)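 Male Swiss albino mice (~30 g), 3 per experiment, mostly dosed as mixtures of 5 compounds iv via the lateral tail vein. Vehicle: 10% DMSO/90% 50 mM Na2HPO4 with 0.5% Tween-80. Plasma stored at −20 °C and quantified by LC-MS after acetonitrile precipitation.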

[9] = Mean half-life in Swiss albino male mice at 1 mg/kg per compound (administered iv in a mixture of 5 compounds to 3 mice) assessed by LCMS/MS.; format: ADME, organism-based; conditions: mouse, in vivo; outline: as §2
[10] = Mean time to peak plasma concentration in Swiss albino male mice at […] per compound (administered orally in a mixture of 5 compounds to 3 mice) assessed by LCMS/MS.; format: ADME, organism-based; conditions: mouse, po
[11] = Mean plasma concentration at 4h in Swiss albino male mice at […] per compound (administered orally in a mixture of 5 compounds to 3 mice) assessed by LCMS/MS.; format: ADME, organism-based; conditions: mouse, po
[12] = Mean observed clearance in Swiss albino male mice at 1 mg/kg per compound (administered iv in a mixture of 5 compounds to 3 mice) assessed by LCMS/MS.; format: ADME, organism-based; conditions: mouse, in vivo
Outline: (§3)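 Male Swiss albino mice (~30 g), 3 per experiment, mostly dosed as mixtures of 5 compounds iv via the lateral tail vein. Vehicle: 10% DMSO/90% 50 mM Na2HPO4 with 0.5% Tween-80. Blood sampled at 5, 15, 30 min and 1, 2, 4, 8, 24 h. Plasma stored at −20 °C and quantified by LC-MS after acetonitrile precipitation.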

[13] = Mean plasma concentration at 24h in Swiss albino male mice at […] per compound (administered orally in a mixture of 5 compounds to 3 mice) assessed by LCMS/MS.; format: ADME, organism-based; conditions: mouse, po
[14] = Percentage of parent compound remaining after incubation for 30 minutes with cyropreserved mouse hepatocytes at a concentration of 1uM compound and […], determined by LCMS; format: ADME, tissue-based, Hepatocyte; conditions: cryopreserved mouse hepatocytes, read-out: Stability; outline: as §1
[15] = Mean oral bioavailability in Swiss albino male mice at […] per compound (administered in a mixture of 5 compounds to 3 mice) assessed by LCMS/MS.; also: dose 2.5 mg/kg; format: ADME, organism-based; conditions: male, Swiss albino, mouse, in vivo, read-out: Bioavailability
[16] = Mean AUC inf in Swiss albino male mice at 1 mg/kg per compound (administered iv in a mixture of 5 compounds to 3 mice) assessed by LCMS/MS.; format: ADME, organism-based; conditions: mouse, in vivo; for AUC(0-inf): male, Swiss albino; outline: as §3
[17] = Solubility at 25 degC of compound (diluted from DMSO) in PBS at pH 7.4 determined after 24h (1h sonication, 22h shaking, 1h sonication) by LCMS/MS; format: physicochemical
[18] = Concentration required to kill 50% MRC-5 cells as detected by Alamar blue staining; format: toxicity, cell-based, MRC5; conditions: homo sapiens, read-out: TC50 (the source's name)
[19] = Concentration of drug in plasma at 4h following oral drug adminstration at given dose. Determined by LCMS/MS; format: ADME, organism-based; conditions: CD1, mouse
Outline: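 Plasma sampled from the mice of the efficacy experiments, each animal sampled once: one animal per group at 1, 4 and 8 h, two per group at 24 h. Plasma prepared by acetonitrile protein precipitation and analysed by LC-MS against a 10-point calibration line spiked in blank matrix, with QCs at three or more levels.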

[20] = male, Swiss albino, read-out: Clearance (converted)

Row | Compound | EC50 (Schistosoma mansoni [1]) [nM] | EC50 (Schistosoma mansoni [2]) [nM] | CC50 [3] [nM] | remaining at 1.5 h, 1 µM [4] [%] | remaining at 1.5 h, 1 µM [5] [%] | Lipophilicity [7] | half-life [9] [h] | Tmax [10] [h] | concentration at 4 h [11] [ng/mL] | clearance [12, 20] [mL/min/kg] | bioavailability [15] [%] | AUC(0-inf) [16] [ng·h/mL] | solubility kinetic at 24 h [17] [µM] | concentration at 4 h [19] [ng/mL] | also measured
1 | CCc1nc2cnc(-c3ccc(F)c(C(C)C)c3)cn2c1-c1ccc2[nH]ncc2c1F | 5.4 | 3.9 | 11300 | 59.3 | 37.8 |  |  |  |  |  |  |  |  |  | 
2 | Oc1cc(F)c(-c2cnc3cnc(-c4cccc(C(F)(F)F)c4)cn23)c(F)c1 | 2650 | 2380 | 23100 |  |  | 3.12 = | 2.95 | 0.25 | 171 | 9.63 | 41.7 | 870 | 2.88 (≈ 1.13 µg/mL) |  | Binding [6]: 99.595%; Vd [8]: 0.918 L/kg; concentration at 24 h [13]: 0.1 ng/mL; remaining at 0.5 h, 1 µM [14]: 74.1%; CC50 [18]: 8130 nM
3 | CC(C)c1cc(-c2cn3c(-c4ccc5[nH]ncc5c4F)c(C4CCC4)nc3cn2)ccc1F | 4.3 | 7.3 | 10900 | 52.1 | 25.3 |  |  |  |  |  |  |  | 1.35 (≈ 0.599 µg/mL) |  | 
4 | Fc1ccc(-c2cn3c(-c4ccc5[nH]ncc5c4F)c(C4CCC4)nc3cn2)cc1C(F)(F)F | 36 | 36.8 |  | 73.4 | 73.6 |  |  |  |  |  |  |  |  |  | 
5 | Cc1nc2cnc(-c3ccc(F)c(C(F)(F)F)c3)cn2c1-c1ccc(O)cc1F | < 641 | < 780 | > 11100 |  |  | 3.39 = | 2.28 | 0.25 | 7.79 | 48.5 | 13.5 | 172 | 1.54 (≈ 0.624 µg/mL) |  | Binding [6]: 99.805%; Vd [8]: 2.98 L/kg; concentration at 24 h [13]: 0.1 ng/mL; remaining at 0.5 h, 1 µM [14]: 64.1%; CC50 [18]: 15800 nM
6 | CC(C)c1nc2cnc(-c3ccc(F)c(C(F)(F)F)c3)cn2c1-c1ccc2[nH]ncc2c1F |  |  | 12000 |  |  | 4.19 = |  | 1 | 318 |  |  |  |  | 1150 | 
7 | CC(C)c1nc2cnc(-c3cccc(C(F)(F)F)c3)cn2c1-c1ccc(O)cc1F | 79.2 | < 122 | 9000 |  |  | 4.82 = |  |  |  |  |  |  | 6.8 (≈ 2.82 µg/mL) |  | Binding [6]: 99.945%; remaining at 0.5 h, 1 µM [14]: 54.4%; CC50 [18]: 14500 nM
8 | CC(C)c1cc(-c2cn3c(-c4ccc5[nH]ncc5c4F)c(C(F)(F)F)nc3cn2)ccc1F | < 2.67 |  | > 17000 |  |  |  |  | 0.417 | 52.3 |  |  |  |  | 1250 | 
9 | Fc1c(-c2c(C(F)(F)F)nc3cnc(-c4cccc(C(F)(F)C(F)(F)F)c4)cn23)ccc2[nH]ncc12 |  |  | 10900 |  |  | 4.5 = |  |  | 655 | 1.43 |  |  |  | 1100 | 
10 | COc1ccc(-c2c(C(F)(F)F)nc3cnc(-c4cccc(C(F)(F)C(F)(F)F)c4)cn23)cc1O | < 10.6 | 21 | > 11100 |  |  | 4.65 = | 2.11 | 0.25 | 8.54 |  | 9.77 |  | 1.05 (≈ 0.529 µg/mL) |  | Binding [6]: 99.98%; Vd [8]: 4.94 L/kg; clearance [12]: 54.3 mL/min/kg; concentration at 24 h [13]: 0.1 ng/mL; remaining at 0.5 h, 1 µM [14]: 75.3%; AUC [16]: 153 ng·h/mL
11 | Oc1cc(F)c(-c2c(C3CC3)nc3cnc(-c4ccc(F)c(S(F)(F)(F)(F)F)c4)cn23)c(F)c1 | 10.4 | 5.78 | 10100 | 84.9 | 40.2 |  |  |  |  |  |  |  | 41.1 (≈ 20.9 µg/mL) |  | 
12 | Fc1c(-c2c(C(F)(F)F)nc3cnc(-c4cccc(OC(F)(F)F)c4)cn23)ccc2[nH]ncc12 | 23.4 | 20.6 | 9710 | 88.7 | 54 |  | 5.8 | 0.667 | 182 | 19.3 | 114 | 433 |  |  | Vd [8]: 5.68 L/kg; concentration at 24 h [13]: 8.87 ng/mL
13 | CC(C)c1nc2cnc(-c3ccc(F)c(C(F)(F)F)c3)cn2c1-c1c(F)cc(O)cc1F |  | < 46.2 | 7130 |  |  |  |  | 0.25 |  | 18 |  | 466 |  | 4140 | 
14 | CC(C)c1cc(-c2cn3c(-c4ccc5[nH]ncc5c4F)c(C4CC4)nc3cn2)ccc1F |  |  | 15800 |  |  | 6.53 = | 6.18 | 1.33 | 295 |  | 149 | 530 |  | 104 | 
15 | Fc1ccc(-c2cn3c(-c4ccc5[nH]ncc5c4F)c(C4CC4)nc3cn2)cc1S(F)(F)(F)(F)F | 29.5 | 17.3 | 14800 | 88.6 | 101 |  |  |  |  |  |  |  | 0.823 (≈ 0.423 µg/mL) |  | 
